According to article PMC9050340 (RSC Advances, 2020):
In brackets after ≈: the same amount, converted by molar mass.

Assays:
[1] = cited from earlier work; for IC50, inhibition of oxidation of DPPH: from P. latifolia leaves
[2] = DPPH radical scavenging activity assay; conditions: 30 min, room temperature, ethanol
Method in brief: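 Test compound in absolute ethanol (2–100 μg mL−1; 40 μg mL−1 for screening), 1 mL mixed with 2 mL of freshly prepared DPPH (20 μg mL−1 in absolute ethanol). Incubated 30 min at room temperature in the dark, then absorbance read at 517 nm against an absolute ethanol blank. Ascorbic acid as positive control. % scavenging from blank versus sample absorbance; IC50 by nonlinear regression.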

MCF-7 = test: MTT antiproliferative; format: cell-based; conditions: Homo sapiens, MCF7, read-out: Cytotoxicity (IC50 μM) MCF-7
MTT antiproliferative = format: cell-based; conditions: human, MCF-10A cells (normal breast cell line)
MDA-MB-231 cells = test: Wound-healing scratch; format: cell-based, human; conditions: MDA-MB-231, 10 μM, HGF-induced, 24 h
Method in brief: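 MDA-MB-231 cells grown overnight to confluent monolayers, scratched with a pipette tip, washed twice with PBS, then fresh RPMI. Test compound (10 μM, from 10 mM DMSO stock; DMSO ≤0.1%) added in serum-free defined medium with […] HGF, in triplicate, for 24 h. Cells fixed and Giemsa-stained; wound width imaged at 0 and 24 h. % migration calculated relative to DMSO control.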

IC50, DPPH radical scavenging [2] [µg/mL]	SMILES	IC50, inhibition of oxidation of DPPH [1] [µg/mL]	other results
	O=C1C[C@@H](c2ccc(O)cc2)Oc2cc(O)cc(O)c21 [naringenin]	16.0	
17.50 ± 1.3 (≈ 28 µM)	C[C@@H]1O[C@@H](O[C@@H]2[C@@H](O)[C@H](OCCc3ccc(O)c(O)c3)O[C@H](CO)[C@H]2OC(=O)/C=C/c2ccc(O)c(O)c2)[C@H](O)[C@H](O)[C@H]1O [Compound 5, verbascoside]		IC50 (MCF-7): 10.5 ± 0.52 µM; IC50 at 48 h (MTT antiproliferative): 13.9 ± 0.69 µM
	CC(CO)c1cc2c(c(O)c1O)C1=CC(=O)CC(C)(C)C1(C)C=C2 (centres unmarked) [11,12,16-trihydroxy-2-oxo-5-methyl-10-demethyl-abieta-1,[10] and 6,8,11,13-pentene]		IC50 towards DPPH assay ([1]; from P. serratifolia): 20.4 ± 1.3 µg/mL (≈ 62.1 µM)
10 ± 0.3 (≈ 56.8 µM)	O=C1O[C@H]([C@@H](O)CO)C(O)=C1O [L-ascorbic acid, reference compound]		
	CC1(C)CC[C@]2(C(=O)O)CC[C@]3(C)C(=CC[C@@H]4[C@@]5(C)CC[C@H](O)C(C)(C)[C@@H]5CC[C@]43C)[C@@H]2C1 [Compound 10, oleanolic acid]		cell migration inhibition in wound-healing assay (MDA-MB-231 cells): suppressed
	COc1cc(C2Oc3c(OC)cc(C=CC=O)cc3C(O)C2O)ccc1O (centres unmarked) [4′-hydroxy-8,3′-dimethoxy-6-acroleinylflavan-3,4-diol]	22.5	
